KCNK3 block: human KCNK3 channel inhibition, primary screen; CHO-KCNK3 thallium flux, FluxOR fluorescence; active compounds read low; B-score at 10 µM; hit rate 0.84% among 340,000; AID 602410;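 active = B-score under library mean minus 4 SD, starting fluorescence ratio at most library mean plus 5 SD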;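 also: more negative B-score means stronger inhibition of thallium flux through KCNK3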
KCNQ1 inh: inhibitors of human KCNQ1 potassium channel; CHO-K1 KCNQ1, FluxOR thallium flux fluorescence; active compounds read high; P51787; B-score at 10 µM; hit rate 1.3% among 310,000;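 active = compounds whose thallium flux B-score, printed positive for inhibition, exceeds three library SD while starting fluorescence stays within three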;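 also: channel opened by potassium depolarization with thallium stimulus after 20 min compound exposure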
Kir21 inh: Kir2.1 (mouse) channel inhibition | B-score at 10 µM | HEK293-Kir2.1, FluxOR thallium flux fluorescence; active compounds read low | hit rate 0.85% among 310,000 | P35561 | AID 1672;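 active = fluorescence ratio B-score at or below minus 3 SD of library scores, with starting-brightness B-score within 2 SD, cut at about -4.2 in these data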;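 also: channel flux triggered by added potassium and thallium sulfate stimulus; B-score of peak minus minimum fluorescence over baseline after thallium stimulus; more negative B-score means stronger Kir2.1 block with less thallium influx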
Target sequence (P35561 whole entry, looked up): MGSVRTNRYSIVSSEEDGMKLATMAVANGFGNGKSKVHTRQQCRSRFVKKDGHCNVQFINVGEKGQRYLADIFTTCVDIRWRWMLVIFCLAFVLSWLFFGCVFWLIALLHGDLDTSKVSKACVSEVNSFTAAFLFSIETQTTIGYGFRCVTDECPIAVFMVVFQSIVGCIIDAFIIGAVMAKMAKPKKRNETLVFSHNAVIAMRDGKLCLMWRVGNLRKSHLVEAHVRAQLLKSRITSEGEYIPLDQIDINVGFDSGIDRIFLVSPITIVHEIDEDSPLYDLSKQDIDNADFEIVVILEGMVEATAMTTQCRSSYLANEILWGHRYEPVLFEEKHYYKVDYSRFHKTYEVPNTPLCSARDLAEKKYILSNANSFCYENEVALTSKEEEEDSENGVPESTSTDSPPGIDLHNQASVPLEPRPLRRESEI
KCNQ1 act: potentiators or activators of human KCNQ1 potassium channel. P51787. CHO-K1 KCNQ1, thallium flux FluxOR fluorescence; active compounds read high. B-score at 10 µM. hit rate 0.35% among 310,000;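 active = fluorescence ratio B-score, a plate-corrected score, at least three library SD, with initial intensity B-score within 5 SD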
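System: CHO-K1 cells stably expressing KCNQ1 / Medium: assay buffer for compound exposure, DMSO matched across wells / Reagent: thallium- and potassium-containing depolarizing buffer / Compound: one concentration, matched DMSO / Incubation: 20 min compound pretreatment at room temperature / Measured by: kinetic FluxOR fluorescence, 10 s baseline plus 110 s post-stimulus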
KCNK9 block: blocks the human KCNK9 two-pore domain potassium channel | hit rate 1.2% among 310,000 | AID 488922 | B-score at 10 µM | HEK293 KCNK9, FluxOR thallium flux fluorescence; active compounds read low;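 active = ratio B-score over 3 SD below the library mean, with starting fluorescence within 5 SD of its mean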;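 also: negative B-score means less thallium flux so channel inhibition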
hERG rescue: shields human hERG channel from block by proarrhythmic agents; CHO-hERG, FluxOR thallium flux, dofetilide IC70 present; activation (rescue from dofetilide block), less the hit threshold, % at 10 µM; hit rate 0.51% among 310,000;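 active = activation above the mean of controls blocked by dofetilide plus 5 SD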;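 also: thallium influx through hERG after potassium depolarization seen as dye fluorescence rise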
KCNK9 inh conf: confirmation of human KCNK9 potassium channel inhibitors. shares compounds with KCNK9 block. HEK293 KCNK9 cells, FluxOR thallium flux fluorescence. inhibition, % at 10 µM. hit rate 43% among 4,900. AID 492992;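 active = thallium signal inhibited by more than 5 SD of the compound-free buffer control wells, on both duplicate plates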;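 also: 0% = assay buffer control wells without compound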
Kir21 sel: mouse Kir2.1 off-target activity of KCNK9 modulators. hit rate 4% among 4,900. shares compounds with KCNK9 block. inhibition, % at 10 µM. Kir2.1 cells, FluxOR thallium flux fluorescence;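 active = thallium signal drop more than 5 SD beyond the mean of the no-compound control wells, seen in both duplicate plates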;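 also: signal is fluorescence rise after thallium addition divided by baseline fluorescence; plate controls were assay buffer only for no effect and full block by chlorpromazine control for full effect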
KCNK9 uninduced: second check of KCNK9 modulator effects in non-induced HEK293 cells | inhibition, % at 10 µM | shares compounds with KCNK9 block | hit rate 40% among 4,900 | AID 492997 | FluxOR thallium flux;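 active = thallium signal drop beyond 5 SD of the untreated control mean, on both duplicate plates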;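 also: plate controls were buffer only IC0 wells for no effect and SID17386958 at its maximal inhibitory level for full effect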
Active calls of the source: *; i = inactive; nt = no result given. An excerpt weighted towards active compounds, which were near 3.8% of everything screened.

SMILES | KCNK3 block | KCNQ1 inh | Kir21 inh | KCNQ1 act | KCNK9 block | hERG rescue | KCNK9 inh conf | Kir21 sel | KCNK9 uninduced
O=C(N/N=C/c1ccccn1)c1ccco1 | i | i | -0.92 | i | i | -7 | nt | nt | nt
O=C(N/N=C\c1c(O)ccc2ccccc12)c1ccc(Cn2cccn2)o1 | i | i | -1.7 | i | i | -18 | nt | nt | nt
Cn1c(-c2ccc(C=O)s2)nc2c3ccccc3c3ccccc3c21 | i | 7* | -1.6 | i | -10* | -5 | 33%* | i | 72%*
Cc1cc(C(=O)COC(=O)c2ccccc2O)c(C)n1Cc1cccs1 | i | i | -0.61 | i | i | -11 | nt | nt | nt
Cc1c(/C(O)=C2/C(=O)C(=O)N(CCN3CCOCC3)C2c2ccccn2)cnn1-c1ccccc1 (stereo not drawn) | i | i | -0.02 | i | i | -7 | nt | nt | nt
CCc1cccc(CC)c1NC(=O)COC(=O)c1cccc(S(=O)(=O)N2CCc3ccccc3C2)c1 | i | i | -2.6 | i | -9.1* | -7 | 56%* | i | 34%*
Cc1nc(N2CCC(C)CC2)c2nnn(Cc3ccccc3)c2n1 | i | i | -0.03 | i | i | -5 | i | i | i
CCOC(=O)[C@@H]1[C@H]2COc3ccc(Br)cc3[C@@H]2N2C(=O)N(c3ccc(C(F)(F)F)cc3)C(=O)[C@@]12C | i | i | -0.92 | i | -12* | -5 | 74%* | i | 41%*
CC(Sc1cccc[n+]1[O-])C(=O)Nc1cccc([N+](=O)[O-])c1 (stereo not drawn) | i | i | 0.01 | i | i | -4 | nt | nt | nt
CC(C)N(C(C)C)S(=O)(=O)c1ccc(N2CCc3ccccc3C2)nc1 | i | i | 2.1 | i | i | -10 | i | i | i
CSc1nsc(/C=C/Nc2ccc(C)c(C)c2)c1C#N | i | i | -0.5 | i | i | -8 | nt | nt | nt
Cc1coc2cc3oc(=O)c(Cc4ccccc4)c(C)c3cc12 | i | i | 1.1 | i | i | -2 | nt | nt | nt
N/C(CC(=O)Nc1ccc(F)cc1F)=N\OC(=O)c1cccs1 | i | i | 0.18 | i | i | -6 | i | i | i
COc1ccc(OCCCC(=O)OCC(=O)c2ccc3c(c2)NC(=O)CO3)cc1 | i | i | 0.45 | i | i | -15 | nt | nt | nt
Clc1ccc(-c2nnsc2SCc2ccccc2)cc1 | i | i | 0.03 | i | -11* | -8 | i | i | 44%*
CN(C)S(=O)(=O)c1cccc(NC(=O)CSc2nnnn2-c2ccccc2)c1 | i | i | 0.58 | i | i | -5 | nt | nt | nt
CCOC(=O)C1=C(C)OC(N)=C(C#N)C1c1cc(Cl)c(OCC(N)=O)c(OC)c1 (stereo not drawn) | i | i | -1.3 | i | i | -7 | nt | nt | nt
COc1cccc(NC(=O)CN(C)C(=O)c2cc3c(s2)CCC3)c1 | nt | i | 0.18 | i | i | -9 | nt | nt | nt
O=C(COC(=O)c1c2c(nc3ccccc13)CCCCC2)c1ccc(Cl)s1 | i | i | -0.75 | i | -13* | -5 | 46%* | i | i
CN(C)C(=O)CN1c2cccc3cccc(c23)S1(=O)=O | i | i | -1.2 | i | i | -4 | nt | nt | nt
O=C(CSc1ncnc2c1oc1ccccc12)c1cccs1 | i | i | 2 | i | i | -2 | nt | nt | nt
COc1ccc(C2CC(c3ccccc3C(F)(F)F)=NN2c2ccc(S(N)(=O)=O)cc2)cc1 (stereo not drawn) | i | nt | nt | nt | nt | nt | nt | nt | nt
O=C(CNCc1ccccc1Cl)Nc1cc(S(=O)(=O)N2CCOCC2)ccc1Cl | i | nt | nt | nt | nt | nt | nt | nt | nt
CCC1=NN(C(=O)COc2ccccc2)C(O)(c2ccc(Br)cc2)C1 (stereo not drawn) | i | i | -3.2 | i | -17* | -4 | 52%* | i | 35%*
CC1CCCCN1C(=O)c1cc2ccccc2cc1O (stereo not drawn) | i | i | -1.4 | i | i | -12 | nt | nt | nt
SMILES | KCNK3 block | KCNQ1 inh | Kir21 inh | KCNQ1 act | KCNK9 block | hERG rescue | KCNK9 inh conf | Kir21 sel | KCNK9 uninduced
Cc1ccc(OCCCOc2cccc3cccnc23)cc1C | i | i | -1.7 | i | i | -9 | i | i | i
CCN(CC)S(=O)(=O)c1ccc(C)c(NC(=S)NNC(=O)C2CC2)c1 | i | i | -0.01 | i | i | -6 | nt | nt | nt
Cc1ccc(C)c(N2CCN(CCCc3ccccc3)CC2)c1 | i | i | -0.18 | i | i | -3 | i | i | i
CC1(c2ccccc2)CC(C)(C)N2C(=O)C(=O)c3cccc1c32 (stereo not drawn) | i | i | -2.1 | i | i | -17 | i | i | i
Cc1ccc(NC(=O)NNC(=O)COc2ccc(Cl)cc2)cc1 | i | i | 1.8 | i | i | -5 | nt | nt | nt
Cc1ccc(/C=C2\S/C(=N/S(=O)(=O)c3cccs3)NC2=O)cc1 | i | i | 0.82 | i | i | -12 | i | i | i
CCC(CC)C(=O)c1c[nH]c(C(=O)NCc2ccc(F)cc2)c1 | i | i | -1.1 | i | i | -14 | nt | nt | nt
CCn1cc(C(=O)NCCC(=O)OC)c(=O)c2cc3c(cc21)OCO3 | i | i | -1.1 | i | i | -2 | nt | nt | nt
c1ccc(C2CCC3(CC2)Oc2ccccc2C2CC(c4cccnc4)=NN23)cc1 (stereo not drawn) | nt | i | -0.63 | i | -9.3* | -9 | 50%* | i | 41%*
O=C(c1ccco1)N1CCN(C(=O)c2cc3sccc3n2Cc2ccccc2)CC1 | i | i | -0.01 | i | i | -19 | nt | nt | nt
CCN1/C(=C/c2ccc3cc(C)cc(C)c3[n+]2CC)Sc2cc(C)ccc21 | i | nt | nt | nt | nt | nt | nt | nt | nt
CCCCC(c1nnnn1Cc1ccco1)N1CCN(c2nc3ccccc3s2)CC1 (stereo not drawn) | i | i | -1 | i | -16* | -10 | 48%* | i | 33%*
Cc1cc(NC(=O)/C(C#N)=C\c2ccc(-c3ccc(SC(F)F)cc3)o2)n(-c2ccccc2)n1 | i | nt | nt | nt | nt | nt | nt | nt | nt
CCN(CC)CCCn1c2c(c(SCC(=O)Nc3ccc4c(c3)OCO4)nc1=O)CCC2 | i | i | 1 | i | i | -9 | nt | nt | nt
CC(=O)N1N=C(c2ccc(Cl)cc2)OC1c1ccc(C(C)C)cc1 (stereo not drawn) | i | 6* | 2.3 | i | i | -6 | i | i | 27%*

Compound activity from PubChem BioAssay.
